From ChEMBL document CHEMBL1141357, “Bioactive polychlorinated bibenzyls from the liverwort Riccardia polyclada” (J Nat Prod, 2007)

What was measured:
Cladosporium herbarum [1] = experiment: Growth inhibition of Cladosporium herbarum at 0.05 mg after 72 hrs; type: functional; conditions: read-out: IZ
In short: (§1)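 TLC bioautography with a given dose applied per spot. Plates were sprayed with Cladosporium herbarum spores (5 × 10^5 cfu) in 4% malt extract medium. Growth-inhibition zones were read after 72 h at 27 °C.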

Artemia salina = experiment: Toxicity against brine shrimp by lethality test; type: organism-based; conditions: in vivo
Cladosporium herbarum [2] = experiment: Growth inhibition of Cladosporium herbarum at 0.07 mg after 72 hrs; type: functional; conditions: read-out: IZ; in short: as §1
Spodoptera littoralis = experiment: Antifeedant activity against Spodoptera littoralis larvae at 10 ug/disk by disk-choice assay; type: functional
In short: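 Disk-choice feeding test with fifth-instar Spodoptera littoralis larvae at 10 µg/disk. Read-out is FR50: treated area eaten divided by 50% of the untreated area, scored when half of the untreated area had been eaten.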

Cladosporium herbarum [3] = experiment: Growth inhibition of Cladosporium herbarum at 0.25 mg after 72 hrs; type: functional; conditions: read-out: IZ; in short: as §1

COc1ccc(CCc2c(Cl)ccc(O)c2Cl)cc1
zone of inhibition at 50 µg/disc (Cladosporium herbarum [1]): 22 mm | LC50 (Artemia salina): 0.44 ppm

Oc1ccc(CCc2c(Cl)cc(Cl)c(O)c2Cl)cc1Cl
zone of inhibition at 70 µg/disc (Cladosporium herbarum [2]): 20 mm | FR50 (Spodoptera littoralis): 0.43 | LC50 (Artemia salina): 2.39 ppm

COc1ccc(CCc2c(Cl)cc(Cl)c(O)c2Cl)cc1Cl
zone of inhibition at 50 µg/disc (Cladosporium herbarum [1]): 0 mm | LC50 (Artemia salina): 1.71 ppm

COc1ccc(CCc2c(Cl)ccc(O)c2Cl)cc1Cl
zone of inhibition at 70 µg/disc (Cladosporium herbarum [2]): 12 mm | FR50 (Spodoptera littoralis): 0.63 | LC50 (Artemia salina): 0.42 ppm

CC(=O)N1CCN(c2ccc(OC[C@H]3CO[C@](Cn4ccnc4)(c4ccc(Cl)cc4Cl)O3)cc2)CC1 [KETOCONAZOLE]
zone of inhibition at 250 µg/disc (Cladosporium herbarum [3]): 15 mm | LC50 (Artemia salina): 14.9 ppm
